Screening results: PubChem BioAssay, The Scripps Research Institute Molecular Screening Center
M5 ag = CHRM5 agonism in calcium assay; CHO-K1 hM5 cells, Fluo-8 calcium fluorescence; 0% DMSO wells, 100% maximal acetylcholine response; activation, % at 3 µM; actives 0.19% (n = 360,000);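 active = activation above the run's mean over test compounds plus 3 SD, cut at about 23% in these data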;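 note: signal is peak over basal fluorescence ratio across the kinetic read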
Target sequence (P08912 whole entry, looked up): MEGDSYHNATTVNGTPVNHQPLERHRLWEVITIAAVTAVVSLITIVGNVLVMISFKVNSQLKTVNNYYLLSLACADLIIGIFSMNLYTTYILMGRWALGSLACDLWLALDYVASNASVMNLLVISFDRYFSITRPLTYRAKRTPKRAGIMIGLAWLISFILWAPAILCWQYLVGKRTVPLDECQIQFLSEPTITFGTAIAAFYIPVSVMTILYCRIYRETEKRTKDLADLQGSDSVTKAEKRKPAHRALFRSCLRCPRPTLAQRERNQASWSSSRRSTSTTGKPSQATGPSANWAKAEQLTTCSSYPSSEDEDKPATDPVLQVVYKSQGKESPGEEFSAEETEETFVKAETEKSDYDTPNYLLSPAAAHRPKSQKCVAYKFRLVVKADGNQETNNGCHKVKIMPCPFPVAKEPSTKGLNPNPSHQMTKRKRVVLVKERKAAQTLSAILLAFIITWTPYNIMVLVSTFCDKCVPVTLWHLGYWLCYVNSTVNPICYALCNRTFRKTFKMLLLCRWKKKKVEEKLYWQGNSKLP
M4 PAM = potentiates acetylcholine response at human M4 receptor | P08173 | CHO-K1 hM4/Gqi5, Fluo-8 calcium fluorescence, ACh EC20; 0% = ACh EC20, 100% = maximal ACh | activation, % at 3 µM | actives 0.4% (n = 360,000) | AID 624126;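 active = activation above its plate's cutoff, the mean activation of sample wells plus 3 SD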
CHRM5 antagonist = antagonists of human muscarinic M5 receptor (CHRM5); P08912; CHO-hM5 cells, Fluo-8 calcium fluorescence, ACh EC80; inhibition, % at 3 µM; actives 0.59% (n = 360,000); AID 624040;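 active = inhibition above a per-plate cutoff, the mean of that plate's test compounds plus 3 SD, cut at about 27% in these data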;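 note: 0% = acetylcholine EC80 with DMSO and 100% = DMSO without agonist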
CHRM4 agonist = agonists of human muscarinic M4 receptor (CHRM4) | CHO-K1 hM4/Gqi5, Fluo-8 calcium fluorescence; vehicle 0%, full acetylcholine response 100% | actives 0.14% (n = 360,000) | P08173 | activation, % at 3 µM | AID 624127;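 active = activation above the run mean over all test wells plus 3 SD, cut at about 32% in these data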;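 note: peak over basal fluorescence ratio per well then scaled between controls; 0% = DMSO wells and 100% = acetylcholine at EC100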
M4 antag = blocks acetylcholine activation of human M4 receptor; P08173; CHO-hM4 cells, ACh EC80, Fluo-8 calcium fluorescence; inhibition, % at 3 µM; actives 0.73% (n = 360,000); AID 624125;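 active = inhibition above its plate's cutoff, the mean inhibition of sample wells plus 3 SD, cut at about 27% in these data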;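 note: 0% = acetylcholine EC80 with DMSO and 100% = DMSO without agonist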
M5 PAM = CHRM5 positive allosteric modulation; P08912; activation, % at 3 µM; actives 0.3% (n = 360,000); CHO-K1 hM5, Fluo-8 calcium, ACh EC20 PAM; 0% = ACh EC20, 100% = ACh EC100;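 active = activation above the run cutoff, the mean activation of all test compounds plus 3 SD, cut at about 18% in these data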
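System – CHO-K1 hM5 cells · Compound – 3 µM, single dose · Incubation – compound preincubation 140 s before EC20 acetylcholine addition · Technique – Fluo-8 calcium fluorescence · Measure – Max/basal fluorescence ratio as % of EC20–EC100 ACh window · Benchmarks – low control EC20 acetylcholine (0%), high control EC100 acetylcholine (100%) · Replication – singlicate, one well per test compound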
* marks the source's active call; other numbers are inactive results. Most compounds without a hit are left out; they make up all but 1.9% or so of the library.

SMILES | M5 ag | M4 PAM | CHRM5 antagonist | CHRM4 agonist | M4 antag | M5 PAM
COCCNC(=O)CN(C(=O)c1ccc(N2CCCC2)nc1)c1ccccc1 | 3 | -4 | 6 | 1 | 0 | 1
COc1ccc(CNC(=O)C2CCN(S(=O)(=O)c3ccc4c(c3)C(C)(C)C(=O)N4C)CC2)cc1 | 0 | -21 | 0 | -3 | 101* | -5
CC[n+]1c(/C=C/N(C)c2ccccc2)n(-c2ccccc2)c2ccc(-c3nc4ccccc4s3)cc21 | -21 | -16 | 6 | 7 | 58* | -26
Nc1c(-c2ccc(Cl)cc2)cnn1-c1cccc([N+](=O)[O-])c1 | -6 | -10 | 33* | 2 | 11 | -19
CC1=C(C(=O)N(C(C)C)C(C)C)CC(CC(=O)NCCc2ccccn2)C(=O)N1CCCN1CCCC1=O (stereo not given) | 1 | 5 | -5 | 0 | -20 | -2
CNS(=O)(=O)c1ccc(NC(=O)c2ccccn2)cc1 | 1 | 28* | 7 | 3 | -2 | -1
c1ccc(CC2CCN(C3=Nc4cccc5cccc3c45)CC2)cc1 | -13 | -18 | 17 | 7 | 27* | -28
Cc1ccc(C(C)NC(=O)/C(C#N)=C\c2c(C)[nH]c3ccccc23)cc1 (stereo not given) | 27* | 5 | 10 | 21 | 7 | -7
O=C1NC(Cc2ccccc2)c2nc3cc(Cl)ccc3c(=O)n2-c2ncccc21 (stereo not given) | -1 | 1 | 6 | 5 | 4 | -3
O=c1[nH]c(C2CCN(S(=O)(=O)c3cccc([N+](=O)[O-])c3)CC2)nc2c1nnn2Cc1ccccc1 | -2 | -21 | 8 | 1 | 55* | 3
Cc1ccc(CCNC(=O)CCn2ccc3cc(S(=O)(=O)N4CCCC4)ccc32)cc1 | -2 | -3 | 2 | 1 | -2 | 3
CCOC(=O)C1(C)CCN1C(=O)COc1ccc(C(C)(C)C)cc1 (stereo not given) | 2 | 1 | -5 | 5 | -11 | -2
Cc1noc(C)c1-c1ccc(C(=O)NCCC(F)(F)F)c2occc12 | -2 | 7 | -1 | 1 | -19 | -5
N#C/C(=C\Nc1ccc2cn[nH]c2c1)c1nc(-c2ccccc2)cs1 | 1 | 3 | 4 | 1 | -3 | -3
COC(=O)[C@]12CCCCC=C1N(Cc1cccc3ccccc13)C(=O)[C@H](CC(=O)NCC1CCCCC1)C2 | 0 | -10 | 3 | 13 | 13 | -10
O=C(c1ccc(CSc2nc3ccncc3[nH]2)cc1)N1CCN(c2cccc(Cl)c2)CC1 | 6 | -12 | 35* | 19 | 10 | -19
Cc1cn(C(C)C)c(=O)n(-c2ccccc2)c1=O | 2 | 2 | 1 | 0 | 5 | 3
CCOC(=O)c1cnc2ccc(Br)cc2c1NCCO | 3 | 20* | -2 | 1 | -12 | 0
CC1(C)Cc2ccccc2C(c2cc3ccccc3oc2=O)=N1 | 2 | -2 | -3 | 1 | 0 | 16
COc1cccc(C(NC(C)=O)c2nc(-c3ccccc3)cs2)c1 (stereo not given) | 3 | 2 | 2 | 2 | -7 | -1
Cc1cc(N2CCCC2)c(F)cc1/C=C\[N+](=O)[O-] | 25* | -9 | 64* | 30 | 11 | -13
COc1ccccc1CNc1nc(NCc2ccccc2SC)c2sccc2n1 | 2 | -9 | 30* | 13 | 32* | -14
COC(=O)c1sc2nc(C)c([N+](=O)[O-])c(C)c2c1N | -4 | 46* | -7 | 16 | 18 | 4
Cc1ccccc1NC1=NS(=O)(=O)c2ccccc21 | -1 | 2 | -4 | 0 | -10 | 1
CCn1c(=Nc2ccc(N3CCOCC3)cc2)ccc2ccccc21 | 11 | 0 | 67* | 1 | -2 | -24
SMILES | M5 ag | M4 PAM | CHRM5 antagonist | CHRM4 agonist | M4 antag | M5 PAM
O=C(NC1CCCC1)C(C1CC1)n1c(C2CC2)nc2ccccc21 (stereo not given) | 0 | 23* | 0 | 1 | -13 | 3
CCOc1ccc(Nc2nc3ccccc3n2C)cc1 | -8 | -18 | 13 | 0 | -4 | -6
Cn1c(CCN2CCN(c3ccccn3)CC2)nc2cc(NC(=O)COc3ccc(Cl)cc3)ccc21 | -5 | -14 | 27* | 22 | 21 | -16
CC(C)(C)c1ccc(C(=O)NCC2CCCN2S(=O)(=O)c2ccccc2)cc1 (stereo not given) | 0 | 4 | 2 | 5 | -16 | -8
CCCOc1cc(NCc2ccccc2)c2ncn(C(C)C)c2c1 | 14 | 24* | 5 | 20 | -9 | 16
COCCCNC(=O)C[C@@H]1C[C@@]2(C(=O)OC)CCCCC=C2N(Cc2ccc(Cl)cc2Cl)C1=O | 2 | -7 | 10 | 7 | 8 | -17
O=C1N[C@@H](c2ccccc2)COC(=O)[C@H](Cc2ccc(F)cc2)CC/C=C/C[C@H]1CC(=O)N(CCO)Cc1ccccc1 | 1 | -9 | 5 | 12 | -9 | -2
O=C(NN=C1CCCC1)c1sc2ccccc2c1Cl | 3 | 9 | 11 | 1 | -6 | -1
CN(C)c1ccc(/C=C(/C#N)C(=O)NCc2ccccc2)o1 | 25* | -7 | 15 | 9 | 3 | -16
C[C@@H]1CCCN1[C@H]1CS(=O)(=O)N[C@@H]1COCc1ccccc1 | 0 | -9 | -6 | 1 | 6 | 3
CC(C)Cc1ccc(C(C)NC(=O)c2ccc(=O)[nH]c2)cc1 (stereo not given) | 25* | -15 | 10 | 22 | 9 | -13
CSc1cccc(CN2CCC(Oc3cccc(C(=O)N4CCCC4)c3)CC2)c1 | -8 | -11 | 28* | 4 | -3 | -15
O=C(Nc1cccc(C(F)(F)F)c1)C1Cc2c(-c3ccccc3Oc3ccccc3)ccnc2O1 (stereo not given) | 0 | 0 | 4 | 0 | 4 | -1
O=C(OCc1nnc(-c2ccccc2)o1)C1CC(=O)N(CCc2ccccc2)C1 (stereo not given) | 4 | 25* | 4 | 4 | -10 | 2
Cc1ccc(S(=O)(=O)NNC(=O)CC#N)cc1 | 0 | 15 | -15 | 1 | -6 | 21*
COc1cc(/C=C/C(=O)c2ccc3c(c2)OCO3)cc(Cl)c1O | 50* | -27 | 33* | 125* | 32* | -15
CCOc1ccccc1-c1ccc(C(=O)NCc2ccc(Cl)cc2)o1 | -5 | -8 | -7 | 1 | 1 | -7
O=C(NC(Cc1c[nH]c2ccccc12)C(=O)N/N=C/c1ccc(Cl)cc1)c1cccs1 (stereo not given) | -2 | -12 | 27* | 13 | 8 | -15
